In ChEMBL document CHEMBL2169847, “New tricks for an old natural product: discovery of highly potent evodiamine derivatives as novel antitumor agents by systemic structure-activity relationship analysis and biological evaluations” (J Med Chem, 2012):
Active and inactive are the calls of the source. The calls are words filed in the database; no cut-off is given here.

How the values were obtained:
A549 [1] = test: Cytotoxicity against human A549 cells incubated for 72 hrs by MTT assay; assay type: functional; conditions: A549, 72 h
In short: (§1)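 MTT assay. Cells seeded at 5 × 10³/well and grown 24 h at 37 °C, 5% CO₂. Compounds added at several concentrations in triplicate wells, with 0.1% DMSO control, for 72 h. MTT then added for 4 h, formazan dissolved in DMSO, and absorbance read at 570 nm. GI₅₀ by Logit method; three experiments.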

Mus musculus [2] = test: Toxicity in BALB/C nude mouse xenografted with human A549 cells assessed as reduction in body weight at 1 mg/kg, ip for 13 days measured on 30 to 33 days post implantation; assay type: organism-based; design: dose 1 mg/kg, route intraperitoneal; conditions: in vivo
In short: (§2)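 Cells implanted subcutaneously in right axilla of nude mice; dosing began at tumor volume about 100−300 mm³ (day 17). Randomized, six mice per treatment group and eight controls; ip injection. Tumor volume by caliper, TV = 1/2 × a × b², with body weight every 4 days. Mice sacrificed day 30−33 and tumors removed. Mean SEM, Student's t test versus control.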

HCT-116 [3] = test: Cytotoxicity against human HCT116 cells incubated for 72 hrs by MTT assay; assay type: functional; conditions: HCT-116, 72 h; in short: as §1
[4] = target: DNA topoisomerase 2-alpha (Homo sapiens) (UniProt P11388); test: Inhibition of human Top2alpha assessed as suppression of supercoiled pBR322 DNA relaxation at 50 uM incubated for 30 mins in presence of excess ATP level by electrophoresis method
[5] = target: T1, DNA topoisomerase 1 (Homo sapiens) (UniProt P11387); test: Inhibition of Top1 assessed as suppression of supercoiled pBR322 DNA relaxation measuring appearance of short DNA fragments at 100 uM incubated for 15 mins by electrophoresis method
T1 sequence (whole entry): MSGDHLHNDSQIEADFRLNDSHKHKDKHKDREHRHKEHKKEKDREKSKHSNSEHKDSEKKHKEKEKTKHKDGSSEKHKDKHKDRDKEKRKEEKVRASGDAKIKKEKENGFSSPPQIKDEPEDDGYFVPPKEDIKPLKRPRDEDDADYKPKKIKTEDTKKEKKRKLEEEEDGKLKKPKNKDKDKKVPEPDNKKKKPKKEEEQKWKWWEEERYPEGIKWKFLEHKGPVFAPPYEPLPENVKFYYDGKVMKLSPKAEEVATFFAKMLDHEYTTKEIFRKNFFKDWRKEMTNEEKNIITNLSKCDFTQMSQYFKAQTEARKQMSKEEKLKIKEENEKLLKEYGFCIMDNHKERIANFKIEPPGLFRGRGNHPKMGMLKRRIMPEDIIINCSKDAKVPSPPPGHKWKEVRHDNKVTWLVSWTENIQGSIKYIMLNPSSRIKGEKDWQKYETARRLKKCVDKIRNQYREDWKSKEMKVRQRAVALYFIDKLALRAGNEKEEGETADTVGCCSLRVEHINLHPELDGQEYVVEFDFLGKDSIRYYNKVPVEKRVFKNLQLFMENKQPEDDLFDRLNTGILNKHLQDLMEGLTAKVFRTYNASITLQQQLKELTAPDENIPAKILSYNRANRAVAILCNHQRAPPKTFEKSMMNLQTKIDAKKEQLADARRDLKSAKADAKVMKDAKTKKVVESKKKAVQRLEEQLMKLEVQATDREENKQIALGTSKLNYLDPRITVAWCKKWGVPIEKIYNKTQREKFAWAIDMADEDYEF

PANC-1 = test: Cytotoxicity against human PANC1 cells incubated for 72 hrs by MTT assay; assay type: functional; conditions: PANC-1, 72 h; in short: as §1
HL-60 = test: Cytotoxicity against human HL60 cells incubated for 72 hrs by MTT assay; assay type: functional; conditions: HL-60, 72 h; in short: as §1
[6] = target: DNA topoisomerase 2-alpha (Homo sapiens) (UniProt P11388); test: Inhibition of human Top2alpha assessed as suppression of supercoiled pBR322 DNA relaxation at 50 uM incubated for 30 mins by electrophoresis method
A549 [7] = test: Antitumor activity against human A549 cells xenografted in BALB/C nude mouse assessed as tumor growth inhibition at 1 mg/kg, ip for 13 days measured on 30 to 33 days post implantation; assay type: functional, organism-based; design: dose 1 mg/kg; in short: as §2
PC-3 = test: Cytotoxicity against human PC3 cells incubated for 72 hrs by MTT assay; assay type: functional; conditions: PC-3, 72 h; in short: as §1
MDA-MB-435 = test: Cytotoxicity against human MDA-MB-435 cells incubated for 72 hrs by MTT assay; assay type: functional; conditions: MDA-MB-435, 72 h; in short: as §1
U2OS = test: Cytotoxicity against human U2OS cells incubated for 72 hrs by MTT assay; assay type: functional; in short: as §1
SAOS-2 = test: Cytotoxicity against human Saos2 cells incubated for 72 hrs by MTT assay; assay type: functional; conditions: SAOS-2, 72 h; in short: as §1
HepG2 = test: Cytotoxicity against human HepG2 cells incubated for 72 hrs by MTT assay; assay type: functional; conditions: HepG2, 72 h; in short: as §1
[8] = Cytotoxicity against human KYSE-150 cells incubated for 72 hrs by MTT assay; assay type: functional; conditions: KYSE-150, 72 h; in short: as §1
ZR-75-30 = test: Cytotoxicity against human ZR75-30 cells incubated for 72 hrs by MTT assay; assay type: functional; conditions: ZR-75-30, 72 h; in short: as §1
CNE = test: Cytotoxicity against human CNE cells incubated for 72 hrs by MTT assay; assay type: functional; in short: as §1
Nucleic Acid [9] = test: Induction of DNA intercalation in Escherichia coli pBR322 DNA assessed as induction of supercoiled DNA at 1 ug/ml incubated for 15 mins by electrophoresis based Top1 unwinding assay; assay type: nucleic-acid assay
In short: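 pBR322 plasmid (0.25 μg) preincubated with 100 μM compound or 1 μg/mL ethidium bromide, 37 °C, 15 min, in Top1 buffer (35 mM Tris-HCl pH 8.0, 72 mM KCl, 5 mM MgCl2, 5 mM DTT, 5 mM spermidine, 0.1% BSA). 5 U Top1 then added for 60 min at 37 °C. Stopped with SDS and proteinase K (50 °C, 20 min), phenol/chloroform extracted, agarose gel.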

Mus musculus [10] = test: Toxicity in BALB/C nude mouse xenografted with human HCT116 cells assessed as reduction in body weight at 2 mg/kg, ip administered as a single dose on 17th day and measured on 30 to 33 days post implantation; assay type: organism-based, HCT-116; design: dose 2 mg/kg, route intraperitoneal; conditions: in vivo; in short: as §2
Nucleic Acid [11] = test: Binding affinity at calf thymus DNA minor groove assessed as displacement of Hoechst 33258 dye incubated for 20 mins by microplate reader based assay; assay type: nucleic-acid assay; conditions: Bos taurus
HCT-116 [12] = test: Antitumor activity against human HCT116 cells xenografted in BALB/C nude mouse assessed as tumor growth inhibition at 2 mg/kg, ip administered as a single dose on 17th day and measured on 30 to 33 days post implantation; assay type: functional, organism-based; design: dose 2 mg/kg; in short: as §2
[13] = target: T1, DNA topoisomerase 1 (Homo sapiens); test: Inhibition of Top1 assessed as stabilization of Top1-pUC19 DNA cleavage complex measuring increase of nicked DNA at 100 uM incubated for 15 mins by electrophoresis method
Nucleic Acid [14] = test: Induction of DNA intercalation in Escherichia coli pBR322 DNA assessed as induction of supercoiled DNA at 100 uM incubated for 15 mins by electrophoresis based Top1 unwinding assay; assay type: nucleic-acid assay
Nucleic Acid [15] = test: Binding affinity at calf thymus DNA at 50 uM after 20 mins by UV/vis absorbance titration based assay; assay type: nucleic-acid assay; conditions: Bos taurus
In short: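 ct-DNA in DPBS pH 7.4, concentration set by A260 (13200 M⁻¹/cm per bp). Compounds at 50 μM in DPBS with 1% DMSO, with or without ct-DNA 0−100 μM. After 20 min equilibration at room temperature, absorption spectra recorded over 220−400 nm in a microplate reader. Hypochromic or bathochromic shifts taken as the sign of binding.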

[16] = target: T1, DNA topoisomerase 1 (Homo sapiens); test: Inhibition of Top1 assessed as suppression of supercoiled pBR322 DNA relaxation measuring appearance of short DNA fragments at 50 uM incubated for 15 mins by electrophoresis method
A549 [17] = test: Induction of apoptosis in human A549 cells assessed as change in cell morphology at 5 uM incubated for 48 hrs by immunostaining based light microscopy; assay type: functional
In short: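 A549 cells exposed to 5 μM compound, or DMSO, for 48 h. Morphology judged under a light microscope.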

A549 [18] = test: Induction of apoptosis in human A549 cells at 5 uM incubated for 48 hrs by flow cytometry (reference value: 0.43%); assay type: functional
[19] = target: DNA topoisomerase 2-alpha (Homo sapiens) (UniProt P11388); test: Inhibition of human Top2alpha assessed as stabilization of Top2-pBr322 DNA cleavage complex measuring linear DNA formation at 100 uM incubated for 20 mins by electrophoresis method
In short: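 Top2α drug screening kit with 8 units hTop2α and pBR322 plasmid. After reaction, proteinase K (200 μg/mL final) 20 min at 50 °C. Electrophoresis in TAE with 0.5 μg/mL ethidium bromide to resolve nicked, linear, relaxed and supercoiled forms.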

Chain of DNA topoisomerase 2-alpha (Homo sapiens) (P11388 whole entry, the tested form may be a part): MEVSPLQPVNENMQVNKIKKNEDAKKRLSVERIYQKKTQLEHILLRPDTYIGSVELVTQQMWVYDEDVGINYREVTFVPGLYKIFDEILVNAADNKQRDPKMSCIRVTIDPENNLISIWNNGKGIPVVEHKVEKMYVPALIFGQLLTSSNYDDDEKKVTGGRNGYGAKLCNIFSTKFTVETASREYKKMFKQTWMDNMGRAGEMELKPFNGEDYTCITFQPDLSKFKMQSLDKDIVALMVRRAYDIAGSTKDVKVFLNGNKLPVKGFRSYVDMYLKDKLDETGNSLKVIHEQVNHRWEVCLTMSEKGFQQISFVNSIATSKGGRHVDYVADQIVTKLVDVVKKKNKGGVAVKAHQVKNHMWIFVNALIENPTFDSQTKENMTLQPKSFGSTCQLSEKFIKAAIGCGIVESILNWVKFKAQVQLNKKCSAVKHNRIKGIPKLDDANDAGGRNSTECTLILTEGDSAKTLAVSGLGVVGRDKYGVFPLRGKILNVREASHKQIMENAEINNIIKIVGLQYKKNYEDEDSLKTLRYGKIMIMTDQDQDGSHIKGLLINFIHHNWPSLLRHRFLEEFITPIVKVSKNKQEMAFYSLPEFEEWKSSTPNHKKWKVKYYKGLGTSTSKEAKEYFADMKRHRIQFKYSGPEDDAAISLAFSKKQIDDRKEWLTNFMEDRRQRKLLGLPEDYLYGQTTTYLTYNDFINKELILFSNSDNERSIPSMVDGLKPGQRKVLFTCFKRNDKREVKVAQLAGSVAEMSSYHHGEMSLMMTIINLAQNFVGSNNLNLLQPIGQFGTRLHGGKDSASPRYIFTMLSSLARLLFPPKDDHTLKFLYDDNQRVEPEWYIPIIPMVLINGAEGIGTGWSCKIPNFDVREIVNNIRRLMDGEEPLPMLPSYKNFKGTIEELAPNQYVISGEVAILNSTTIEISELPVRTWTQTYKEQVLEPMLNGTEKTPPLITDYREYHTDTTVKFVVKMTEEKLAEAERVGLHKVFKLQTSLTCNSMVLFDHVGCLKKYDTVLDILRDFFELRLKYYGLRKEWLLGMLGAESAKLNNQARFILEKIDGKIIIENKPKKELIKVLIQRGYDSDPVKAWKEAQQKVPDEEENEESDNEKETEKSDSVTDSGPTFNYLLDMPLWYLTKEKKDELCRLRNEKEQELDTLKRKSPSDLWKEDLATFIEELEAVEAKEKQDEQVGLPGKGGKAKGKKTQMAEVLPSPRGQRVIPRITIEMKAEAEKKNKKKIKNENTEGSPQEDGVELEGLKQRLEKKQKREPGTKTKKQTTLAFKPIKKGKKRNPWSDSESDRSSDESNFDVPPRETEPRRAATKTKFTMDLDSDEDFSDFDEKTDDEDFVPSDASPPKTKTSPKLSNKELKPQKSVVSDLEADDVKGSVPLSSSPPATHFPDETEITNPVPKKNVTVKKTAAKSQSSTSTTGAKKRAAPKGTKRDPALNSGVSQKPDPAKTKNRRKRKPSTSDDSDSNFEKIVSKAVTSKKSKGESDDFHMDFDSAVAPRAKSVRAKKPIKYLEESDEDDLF

Structure (SMILES)	GI50 (A549 [1]) [nM]	GI50 (HCT-116 [3]) [nM]	inhibition [5]	GI50 (PANC-1) [nM]	GI50 (HL-60) [nM]	inhibition [6]	GI50 (PC-3) [nM]	GI50 (MDA-MB-435) [nM]	GI50 (U2OS) [nM]	GI50 (SAOS-2) [nM]	GI50 (HepG2) [nM]	GI50 [8] [nM]	GI50 (ZR-75-30) [nM]	GI50 (CNE) [nM]	Activity (Mus musculus [10])	TGI (HCT-116 [12])	inhibition [16]	also measured
CN1c2ccc(F)cc2C(=O)N2CCc3c([nH]c4ccccc34)C21 (stereo not drawn)	< 3	< 3	Active	1700	< 3	Active	34200	< 3	129000	205000	188000	–	–	–	–	–	–	Activity (Mus musculus [2]): Non-toxic; inhibition [4]: inactive; TGI (A549 [7]): Active
CN1c2ccc(F)cc2C(=O)N2CCc3c([nH]c4ccc(O)cc34)[C@@H]21	4.6	11	–	–	–	–	–	–	–	–	–	1230	1750	5880	–	–	–	–
CC[n+]1c(-c2ccccc2)c2cc(N)ccc2c2ccc(N)cc21	–	–	–	–	–	–	–	–	–	–	–	–	–	–	–	–	–	Activity (Nucleic Acid [9]): Active
CN1c2ccc(F)cc2C(=O)N2CCc3c([nH]c4ccc(O)cc34)[C@H]21	3.7	3.6	–	–	–	–	–	–	–	–	–	3	3	8110	–	–	–	–
CN1c2ccc(N)cc2C(=O)N2CCc3c([nH]c4ccc(O)cc34)C21 (stereo not drawn)	4000	7	Active	–	–	–	–	7	–	–	–	–	–	–	Non-toxic	Active	Active	Activity (Nucleic Acid [11]): inactive; inhibition [13]: Active; Activity (Nucleic Acid [14]): inactive; Activity (Nucleic Acid [15]): inactive; Activity (A549 [17]): Active; Activity (A549 [18]): 14.48%; inhibition [19]: inactive
CN1c2ccccc2C(=O)N2CCc3c([nH]c4c(Cl)cccc34)C21 (stereo not drawn)	2550	< 3	Active	120	< 3	inactive	> 296000	< 3	> 296000	> 296000	2310	–	–	–	Toxic	Active	Active	–
